# Test results from ChEMBL document CHEMBL1134511, “Development of potent non-carbohydrate imidazole-based small molecule selectin inhibitors with antiinflammatory activity” (J Med Chem, 2001).
# Columns and labels:
# P-selectin [1] = target: T1, P-selectin (Homo sapiens, UniProt P16109); test: Inhibitory activity against P-selectin using cell-selectin protein assay
# T1 sequence (P16109 whole entry): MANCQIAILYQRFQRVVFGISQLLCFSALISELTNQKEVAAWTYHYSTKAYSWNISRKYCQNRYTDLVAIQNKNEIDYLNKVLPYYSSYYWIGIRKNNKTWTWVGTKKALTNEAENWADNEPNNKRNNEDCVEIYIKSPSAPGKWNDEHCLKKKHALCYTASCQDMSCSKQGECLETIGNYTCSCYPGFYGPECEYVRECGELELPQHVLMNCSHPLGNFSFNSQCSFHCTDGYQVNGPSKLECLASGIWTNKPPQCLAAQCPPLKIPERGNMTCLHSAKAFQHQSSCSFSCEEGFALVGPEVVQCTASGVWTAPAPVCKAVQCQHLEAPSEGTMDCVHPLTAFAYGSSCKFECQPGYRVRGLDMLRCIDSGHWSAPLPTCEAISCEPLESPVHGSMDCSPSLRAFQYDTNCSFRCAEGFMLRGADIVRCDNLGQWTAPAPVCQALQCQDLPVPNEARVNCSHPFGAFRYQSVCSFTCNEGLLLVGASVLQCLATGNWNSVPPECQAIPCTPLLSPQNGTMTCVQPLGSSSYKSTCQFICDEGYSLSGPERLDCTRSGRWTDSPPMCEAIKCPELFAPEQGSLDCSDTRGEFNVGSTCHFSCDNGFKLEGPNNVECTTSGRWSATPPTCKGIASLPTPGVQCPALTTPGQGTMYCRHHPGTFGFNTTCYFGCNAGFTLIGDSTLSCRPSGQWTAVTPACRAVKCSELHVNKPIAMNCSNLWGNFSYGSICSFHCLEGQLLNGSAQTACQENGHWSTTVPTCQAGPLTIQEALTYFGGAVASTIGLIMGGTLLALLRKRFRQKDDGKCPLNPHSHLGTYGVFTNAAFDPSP
# P-selectin [2] = target: T1, P-selectin; test: Inhibitory activity against P-selectin using ELISA-based assay
# Summary of the method: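 P-selectin–IgG chimera precomplexed with biotinylated goat F(ab')2 anti-human IgG and streptavidin–alkaline phosphatase, preincubated with compound 30 min RT in 50 mM imidazole pH 7.2, 1% BSA, 1 mM CaCl2. Mix added to sialyl Lewis^x pentaceramide-coated (40-100 pmol/well), BSA-blocked wells, 45 min 37 °C. p-Nitrophenyl phosphate read at 405 nm; chimera-free background subtracted; duplicate/triplicate; IC50 from % inhibition.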
# P-selectin [3] = target: T1, P-selectin; test: Inhibitory activity against P-selectin using cell-cell assay; Not active; assay type: functional
# Summary of the method: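 CHO cells stably transfected with human P-selectin, plated the day before, used as monolayers. Compounds added at 2× in cold RPMI, 20 min 4 °C; BCECF-AM-labelled HL60 cells (2 × 10⁶ cells/mL) then adhered 30 min at 4 °C. Unbound cells washed off, bound cells read by fluorescence; triplicates; IC50 by Probit analysis.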
# E-selectin = target: T2, E-selectin (Homo sapiens, UniProt P16581); test: Inhibitory activity against Selectin E using cell-cell assay; Not active; assay type: functional
# T2 sequence (P16581 whole entry): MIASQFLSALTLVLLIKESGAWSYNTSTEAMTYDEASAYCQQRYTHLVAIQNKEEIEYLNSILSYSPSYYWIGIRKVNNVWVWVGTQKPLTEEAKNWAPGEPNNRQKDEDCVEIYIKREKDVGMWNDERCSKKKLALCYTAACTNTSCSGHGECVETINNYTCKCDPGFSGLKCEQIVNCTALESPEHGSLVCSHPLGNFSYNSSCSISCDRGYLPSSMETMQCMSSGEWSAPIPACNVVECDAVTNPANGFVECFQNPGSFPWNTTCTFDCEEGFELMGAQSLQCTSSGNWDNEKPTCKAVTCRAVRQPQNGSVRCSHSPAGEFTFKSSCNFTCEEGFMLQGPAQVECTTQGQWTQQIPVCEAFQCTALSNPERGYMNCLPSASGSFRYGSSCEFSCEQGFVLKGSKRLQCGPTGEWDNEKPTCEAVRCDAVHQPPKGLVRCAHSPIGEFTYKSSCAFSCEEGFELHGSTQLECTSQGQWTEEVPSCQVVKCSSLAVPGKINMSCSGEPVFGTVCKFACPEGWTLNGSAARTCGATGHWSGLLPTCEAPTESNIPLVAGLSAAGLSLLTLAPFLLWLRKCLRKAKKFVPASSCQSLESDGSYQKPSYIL
# Summary of the method: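 HUVEC monolayers (≤4-5 passages, gelatin-coated wells) activated on assay day with 10 ng/mL IL-1β as native E-selectin source. Compounds at 2× in cold RPMI preincubated 20 min 4 °C in triplicate; BCECF-AM-labelled HL60 cells (2 × 10⁶ cells/mL) added, 30 min 4 °C. Unbound cells washed off, bound cells read by fluorescence; IC50 by Probit analysis.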
Structure (SMILES),IC50 (P-selectin [1]) [µM],IC50 (P-selectin [2]) [µM],IC50 (P-selectin [3]),IC50 (E-selectin)
O=C(O)/C=C/c1ccc(-c2nc(-c3ccc(/C=C/C(=O)NCCCc4ccccc4)cc3)c(-c3ccc(C4=NOC(C(=O)O)C4)cc3)[nH]2)cc1 (stereo not given),21,100,,
CCCCCCCCCCCCCCCCNC(=O)/C=C/c1ccc(-c2[nH]c(-c3ccc(C4=NOC(C(=O)O)C4)cc3)nc2-c2ccc(/C=C/C(=O)O)cc2)cc1 (stereo not given),9,0.29,,
O=C(/C=C/c1ccc(-c2nc(-c3ccc(N4CCCC4)cc3)[nH]c2-c2ccc(C3=NOC(C(=O)O)C3)cc2)cc1)NCCCc1ccccc1 (stereo not given),50,34,Not Active,
CCCCCCCCCCCCCCCCNC(=O)/C=C/c1ccc(-c2[nH]c(-c3ccc(-c4cc(C(=O)O)on4)cc3)nc2-c2ccc(/C=C/C(=O)O)cc2)cc1,2.7,0.13,,
CC(=O)N[C@H]1[C@H]([C@H](O)[C@H](O)CO)O[C@@](O[C@H]2[C@@H](O)[C@@H](CO)O[C@@H](O[C@@H]([C@H](O[C@@H]3O[C@@H](C)[C@@H](O)[C@@H](O)[C@@H]3O)[C@H](C=O)NC(C)=O)[C@H](O)CO)[C@@H]2O)(C(=O)O)C[C@@H]1O [SIALYL LEWIS X],,> 1,,

# Other lines, results leading:
IC50 (P-selectin [1]) [µM],IC50 (P-selectin [2]) [µM],IC50 (P-selectin [3]),IC50 (E-selectin),Structure (SMILES)
40,17,,,CCCCCCCCCCCCCCCCNC(=O)/C=C/c1ccc(-c2[nH]cnc2-c2ccc(/C=C/C(=O)O)cc2)cc1
21,,Not Active,Not Active,CCCCCCN(CCCCCC)C(=O)/C=C/c1ccc(-c2[nH]cnc2-c2ccc(/C=C/C(=O)O)cc2)cc1
290,3,,Not Active,CCCCCCCCCCCCNC(=O)/C=C/c1ccc(-c2[nH]c(-c3ccc(-c4cc(C(=O)O)on4)cc3)nc2-c2ccc(/C=C/C(=O)O)cc2)cc1
44,16,,,CCCCCCCc1ccc(NC(=O)/C=C/c2ccc(-c3[nH]cnc3-c3ccc(/C=C/C(=O)O)cc3)cc2)cc1
